Diaphorase inh = inhibits diaphorase or chemically oxidizes, flagging diaphorase assay artifacts; diaphorase resazurin-to-resorufin fluorescence, NADH, 16 min; bacterial (C. kluyveri) enzyme, not human; inhibition, % at 20 µM; actives 0.69% (n = 190,000); AID 1217;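 active = primary screen inhibition at 20 µM above a set limit, cut at about 50% in these data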
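Assay system – diaphorase enzyme from Clostridium kluyveri · Amount – diaphorase 0.14 U/mL (working solution) · Times – reaction incubation of 16 min at room temperature · Controls – No-NADH positive control and DMSO neutral control · Signal – resorufin fluorescence 544/590 nm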
PfGluPho inh = PfG6PD (Plasmodium falciparum) enzyme inhibition; PfGluPho enzyme, NADPH resazurin-diaphorase fluorescence; inhibition, % at 20 µM; actives 0.78% (n = 350,000); AID 504690;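 active = inhibition reaching at least a set limit at 20 µM in the primary screen, cut at about 59% in these data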
G6PDH CS = counter-screen for G6PDH assay hits: L. mesenteroides G6PDH inhibition. Purified L. mesenteroides G6PDH, diaphorase/resazurin coupled fluorescence, 45 min. inhibition, % at 5 µM. actives 0.12% (n = 200,000); in the data active = inhibition above about 50%
HKDC1 inh = inhibitors of human hexokinase HKDC1. Q2TB90. recombinant HKDC1, G6PDH/diaphorase resazurin coupled fluorescence. inhibition, % at 20 µM. actives 0.16% (n = 340,000). AID 493160;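 active = inhibition above about 35% when tested at 20 µM, limit read from the data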
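Incubation: 90 min at room temperature in dark / Material: recombinant HKDC1 (HK5) hexokinase enzyme, produced in-house / Quantity: enzyme 5 µg/mL final / Compound: one dose of 20 µM, 1% DMSO / Reagent: glucose and ATP substrates / Buffer or medium: Tris pH 8.0 buffer with MgCl2, Tween-20, BSA, BME / Technique: resorufin fluorescence at 613 nm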
Diaphorase act = activates diaphorase or chemically reduces, flagging diaphorase assay artifacts. actives 0.005% (n = 190,000). Diaphorase/resazurin coupled assay, resorufin fluorescence, 16 min; stronger effect = higher value; 1 = vehicle wells, 0 = NADH-free wells. activation factor at 20 µM. AID 1229;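 active = diaphorase activity raised at least twofold by the compound at 20 µM; inactive = activation factor below 2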
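Material: purified diaphorase enzyme from Clostridium kluyveri; Also added: 0.114 mM NADH and 0.1 mM resazurin, final amounts; Doses: single compound dose of 20 µM, 1% DMSO final; Times: 16 min enzyme reaction, ambient temperature; Detection: resorufin fluorescence, excitation 544 nm, emission 590 nm; Measure: increased resorufin signal from activators or reducing compounds.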
PfG6PD confirm = PfG6PD inhibition, single-dose confirmed; inhibition, % at 20 µM; actives 34% (n = 2,400); shares compounds with PfGluPho inh; recombinant PfGluPho, NADPH-diaphorase-resazurin fluorescence; AID 504753;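 active = inhibition of at least 50% at 20 µM in any single replicate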
Diaphorase 10uM = counter-screen for P. falciparum G6PD inhibitors: diaphorase inhibitors, oxidizers | shares compounds with PfGluPho inh | diaphorase-coupled resazurin reduction, fluorescence, NADPH 10 uM | inhibition, % at 20 µM | actives 39% (n = 820) | AID 504862;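 active = average inhibition reaching 50% or more with the compound at 20 µM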;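 also: resorufin red fluorescence formed as diaphorase reduces resazurin using NADPH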
Diaphorase 30uM = inhibits diaphorase or oxidizes, flagging false PfG6PD hits. shares compounds with PfGluPho inh. Diaphorase/resazurin coupled assay, resorufin fluorescence, 30 uM NADPH. inhibition, % at 20 µM. actives 29% (n = 820). AID 504863;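 active = inhibition averaging 50% or more, tested at 20 µM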
A number is an active result; – = inactive; · = no result given. A selection: hits, their analogues and other compounds. The true share with any hit is near 1.3%.

SMILES | Diaphorase inh | PfGluPho inh | G6PDH CS | HKDC1 inh | Diaphorase act | PfG6PD confirm | others
CCN1CCN(c2ccc(NC(=O)CC3OC(=O)c4ccccc43)cc2C)CC1 (stereo not drawn) | · | – | · | · | · | ·
CCn1c(SCC(=O)Nc2ccccc2Br)nnc1-c1cnccn1 | · | – | · | – | · | ·
Cc1ccc(S(=O)(=O)C=CS(=O)(=O)c2ccc(C)cc2)cc1 | · | 113 | · | · | · | 93 | Diaphorase 10uM=–;Diaphorase 30uM=–
CC1(C)Cc2c(C#N)c(NCC3CCCO3)nc(-c3ccco3)c2CO1 (stereo not drawn) | – | – | – | – | – | ·
COc1ccccc1NC(=O)c1ccc(-n2cccn2)c([N+](=O)[O-])c1 | – | – | – | – | – | ·
CCOC(=O)/C(=N/Nc1ccc(OC)cc1)N1CCCc2ccccc21 | · | 112 | · | – | · | 58 | Diaphorase 10uM=56;Diaphorase 30uM=51
Cc1cccc(C)c1NC(=O)CN(C)C(=O)c1ccc(OCc2ccccc2)cc1 | · | – | · | · | · | ·
O=C(N/N=C/c1cccc(Br)c1)C1CC(=O)N(c2ccccc2)C1 (stereo not drawn) | · | 73 | · | – | · | –
CCOc1ccc2ccccc2c1/C=N/NC(=O)c1ccncc1 | · | 72 | · | – | · | 66 | Diaphorase 10uM=61;Diaphorase 30uM=–
CC1CC1C(=O)OCC(=O)N(C)c1c(N)n(Cc2ccccc2)c(=O)[nH]c1=O (stereo not drawn) | · | – | · | – | · | ·
O=C(Nc1nnc(S(=O)(=O)N2CCCCCC2)s1)c1ccc(Cl)cc1 | · | 79.7 | · | – | · | –
Cc1nnc(NC(=O)c2ccc3ccccc3c2)s1 | · | – | · | – | · | ·
O=C(Nc1ccccc1SC(=O)c1ccccc1)c1ccccc1 | · | 63.9 | · | · | · | –
CCN(CC)c1ccc(C(=O)NNC(=O)CNC(=O)c2cccs2)cc1 | · | – | · | – | · | ·
Cc1cc(=O)n2nc(N3CCC(C(=O)NCC(C)c4ccccc4)CC3)sc2n1 (stereo not drawn) | · | – | · | – | · | ·
O=C(CCS(=O)(=O)c1ccc(F)cc1)Nc1nc(-c2ccncc2)cs1 | · | 61 | · | – | · | –
COc1ccc2ccccc2c1C1CC(=O)N2CN(Cc3ccco3)CSC2=C1C#N (stereo not drawn) | – | 68 | – | – | – | –
COCc1cc(=O)n2[nH]c(C(C)(C)C)cc2n1 | · | 61.0 | · | – | · | 48.4 | Diaphorase 10uM=–;Diaphorase 30uM=–
Nc1ccc2nc(-c3ccc(Cl)cc3)[nH]c2c1 | – | – | – | – | – | ·
Cc1nc2c(=O)n(C)c(=O)n(C)c2nc1Cl | – | – | – | – | – | ·
O=C(NCCCO)c1ccc2nc(-c3ccco3)c(-c3ccco3)nc2c1 | – | 75.3 | – | – | – | –
COc1cc(CNCc2ccco2)ccc1OCc1ccccc1 | – | – | – | – | – | ·
Cc1ccsc1/C=N/NC(=O)c1cccc(S(=O)(=O)Nc2ccccc2Cl)c1 | – | 64 | – | – | – | 60 | Diaphorase 10uM=–;Diaphorase 30uM=–
COc1ccc(N=C2SCC(=O)N2C)cc1 | · | – | · | · | · | ·
COc1cc(N=C2C(=O)N3c4c(cccc42)C(C)=CC3(C)C)cc(OC)c1 | – | – | – | – | – | ·
SMILES | Diaphorase inh | PfGluPho inh | G6PDH CS | HKDC1 inh | Diaphorase act | PfG6PD confirm | others
CC1CCCCC12NC(=S)N(c1ccccc1)N2 (stereo not drawn) | · | 60 | · | – | · | –
COc1ccc(S(=O)(=O)N2CCCC2CNC(=O)C(=O)NCc2ccccn2)cc1 (stereo not drawn) | · | – | · | – | · | ·
O=C(CCSc1ccc(F)cc1)NNC(=O)c1ccccc1Cl | · | – | · | – | · | ·
CCCc1nc(SCc2ccc(Cl)cc2Cl)n[nH]1 | – | 71.9 | – | – | – | –
O=S(=O)(Nc1c(O)ccc2ccccc12)c1ccc(F)cc1 | · | 76 | · | – | · | –
Cc1noc(C)c1S(=O)(=O)NCc1ccc(CN(C)C)cc1 | · | – | · | – | · | ·
CCOC(=O)N1CCN(Cc2ccccn2)CC1 | – | – | – | – | – | ·
